According to ChEMBL document CHEMBL2169822, “Discovery and optimization of 1,3,4-trisubstituted-pyrazolone derivatives as novel, potent, and nonsteroidal farnesoid X receptor (FXR) selective antagonists” (J Med Chem, 2012):
Activity calls are given as the source filed them. The rule behind the calls is not given here.

Legend:
Mus musculus [1] = assay: Reduction of hepatic cholesterol level in cholesterol-fed C57BL/6 mouse at 100 mg/kg, po after 10 days; type: functional; parameters: scale not given: the % may be the effect or the level left
Method in brief: (§1)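 Male C57BL/6 mice, 8–12 weeks old, were randomized into five groups of nine. Control mice had ground chow; the other groups had chow with 2% cholesterol. Compound (50 or 100 mg/kg) or reference (100 mg/kg) was suspended in 0.5% CMC-Na and given by oral gavage; control and vehicle mice got 0.5% CMC-Na. Serum and hepatic triglyceride and total cholesterol were measured.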

[2] = molecular target: T1, Bile acid receptor (Homo sapiens) (UniProt Q96RI1); assay: Antagonist activity at human FXR in human HepG2 cells assessed as reduction in triglyceride level after 24 hrs; type: functional, cell-based
T1 sequence (whole entry): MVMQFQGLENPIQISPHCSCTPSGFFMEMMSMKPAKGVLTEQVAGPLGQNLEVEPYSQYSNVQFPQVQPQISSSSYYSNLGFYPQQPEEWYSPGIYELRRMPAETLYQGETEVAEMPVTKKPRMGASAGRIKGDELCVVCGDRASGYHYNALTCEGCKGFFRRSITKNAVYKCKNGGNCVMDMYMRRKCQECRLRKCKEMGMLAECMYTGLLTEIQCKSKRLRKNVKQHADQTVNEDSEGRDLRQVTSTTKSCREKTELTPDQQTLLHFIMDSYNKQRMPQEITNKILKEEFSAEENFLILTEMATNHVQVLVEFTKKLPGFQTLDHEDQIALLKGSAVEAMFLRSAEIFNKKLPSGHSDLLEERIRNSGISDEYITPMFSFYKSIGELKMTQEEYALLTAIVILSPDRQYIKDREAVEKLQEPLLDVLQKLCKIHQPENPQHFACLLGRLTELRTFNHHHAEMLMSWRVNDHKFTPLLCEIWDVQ
Method in brief: (§2)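 HepG2 cells were serum-starved overnight in FBS-free DMEM, then given DMSO or compound for 24 h in serum-free DMEM. Cells were lysed in RIPA buffer, sonicated on ice and centrifuged at 12000 rpm, 4 °C. Triglyceride and total cholesterol in the cleared lysate were measured by kits, with total protein by BCA. At least three experiments.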

Mus musculus [3] = assay: Reduction of serum triglyceride level in cholesterol-fed C57BL/6 mouse at 100 mg/kg, po after 10 days; type: functional; parameters: scale not given: the % may be the effect or the level left; method in brief: as §1
[4] = molecular target: T1, Bile acid receptor (Homo sapiens); assay: Antagonist activity at human FXR in human HepG2 cells assessed as reduction in cholesterol level at 10 uM after 24 hrs; type: functional, cell-based; method in brief: as §2
[5] = molecular target: T2, Peroxisome proliferator-activated receptor delta (Homo sapiens) (UniProt Q03181); assay: Antagonist activity at recombinant PPARdelta LBD expressed in HEK293T cells co-expressing GAL4 DBD assessed as inhibition of GW1516-induced transactivation at 20 uM by luciferase reporter gene assay; type: functional, cell-based; conditions: HEK-293T
T2 sequence (whole entry): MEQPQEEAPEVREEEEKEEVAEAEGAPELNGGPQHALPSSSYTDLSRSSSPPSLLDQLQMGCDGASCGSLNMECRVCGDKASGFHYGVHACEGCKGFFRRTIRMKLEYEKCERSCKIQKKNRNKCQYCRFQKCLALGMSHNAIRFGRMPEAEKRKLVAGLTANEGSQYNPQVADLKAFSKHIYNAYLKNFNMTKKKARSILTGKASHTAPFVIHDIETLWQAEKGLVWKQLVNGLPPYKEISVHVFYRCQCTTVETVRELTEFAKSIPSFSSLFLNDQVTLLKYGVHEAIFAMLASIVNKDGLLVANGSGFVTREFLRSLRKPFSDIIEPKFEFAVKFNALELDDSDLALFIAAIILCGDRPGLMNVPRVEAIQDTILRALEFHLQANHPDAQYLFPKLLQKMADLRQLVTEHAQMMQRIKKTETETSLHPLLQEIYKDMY
Method in brief: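 One-hybrid assay in HEK293T cells cotransfected with a Gal4 DBD–NR-LBD fusion (RXRα, LXRα, GR, PR, PPARδ or PPARγ) plus UAS-TK-Luc reporter. Compound was 20 μM, given alone or with agonist: 9cRA 0.1 μM (RXRα), TO901317 0.5 μM (LXRα), dexamethasone 50 nM (GR), progesterone 100 nM (PR), GW1516 10 μM (PPARδ), rosiglitazone 10 μM (PPARγ). Luciferase read-out; three independent experiments.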

[6] = molecular target: T1, Bile acid receptor (Homo sapiens); assay: Antagonist activity at human FXR in human HepG2 cells assessed as reduction in cholesterol level after 24 hrs; type: functional, cell-based; method in brief: as §2
[7] = (§3) Antagonist activity at FXRalpha/RXRalpha expressed in HEK293T cells co-expressing GAL4 DBD assessed as inhibition of CDCA-induced transactivation after 18 hrs by luciferase reporter gene assay; type: functional, cell-based; conditions: Homo sapiens, HEK-293T
Method in brief: (§4)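 FXR transactivation in HEK293T cells transiently transfected with pcDNA3.1-FXRα, pcDNA3.1-RXRα, pGL3-FXRE-Luc and pRL-SV40 Renilla vector. Medium was replaced 6 h after transfection with medium holding compound at varied concentrations, with or without 20 μM CDCA, for 18 h. Read-out was dual-luciferase. Three independent experiments.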

HEK-293T = assay: as §3; type: functional, cell-based; conditions: Homo sapiens; method in brief: as §4
Mus musculus [8] = assay: Reduction of hepatic cholesterol level in cholesterol-fed C57BL/6 mouse administered orally after 10 days; type: functional, organism-based; method in brief: as §1

COc1cc(/C=C2\C(=O)N(c3cccc([N+](=O)[O-])c3)N=C2c2ccccc2)ccc1O
Activity (Mus musculus [1]): 47.5% | inhibition [2]: Dose-dependent effect | Activity (Mus musculus [3]): 60.3% | inhibition [4]: 27.1% | inhibition [5]: inactive | inhibition [6]: Dose-dependent effect | IC50 [7]: 25.6 µM | inhibition (HEK-293T): Dose-dependent effect | Activity (Mus musculus [8]): Dose-dependent effect
